From ChEMBL document CHEMBL1122328, “Hypolipidemic activity of phthalimide derivatives. 2. N-phenylphthalimide and derivatives” (1983)

Experiments:
Type in all cases: functional
[1] = test system: Mus musculus; assay: In vitro effect on CF1 male mouse on Lipid content after 16 days at a dose of 60 (mg/kg)/day
[2] = test system: Mus musculus; assay: In vitro effect on CF1 male mouse onAc-CoA carboxylase after 16 days at a dose of 10 (mg/kg)/day; settings: in the assay text read “In vivo” for “In vitro”
Outline: (§1)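 Mice (CF1 males) given agent ip daily for 16 days in 1% carboxymethylcellulose; liver 10% homogenate in 0.25 M sucrose + 0.001 M EDTA. Acetyl-CoA carboxylase first polymerized 30 min at 37 °C, then incubated 30 min at 37 °C with sodium [14C]bicarbonate (41.0 mCi/mmol); incorporated label counted. Activity as % of vehicle control; N = 6.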

[3] = test system: Mus musculus; assay: In vitro effect on CF1 male mouse on Ac-CoA synthetase after 16 days at a dose of 20 (mg/kg)/day
Outline: (§2)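 In vivo enzyme study. CF₁ male mice were dosed ip for 16 days in 1% CMC, and liver was homogenised to 10% in 0.25 M sucrose with 0.001 M EDTA. Enzymes assayed: acetyl-CoA synthetase as hydroxamate at 540 nm after 30 min at 37 °C; HMG CoA reductase with [1-¹⁴C]acetate in 9000g supernatant for 60 min at 37 °C; fatty acid synthetase with [2-¹⁴C]malonyl-CoA; acyltransferase with [³H]glycerol 3-phosphate and microsomes for 10 min; phosphatidate phosphohydrolase as released phosphate at 820 nm after 30 min. N = 6; reported as % control.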

[4] = test system: Mus musculus; assay: In vitro effect on CF1 male mouse onAc-CoA carboxylase after 16 days at a dose of 60 (mg/kg)/day; outline: as §1
[5] = test system: Mus musculus; assay: Effect on Serum cholesterol levels on Hyperlipidemic induced mice After 14 days dosing.
Outline: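 Mice fed atherogenic diet for 2 weeks to raise serum lipids, then given drug at 20 (mg/kg)/day ip for a further 2 weeks; serum cholesterol and triglyceride measured after the diet and after 14 days dosing; n = 6; compared with 1% CMC and diet-only controls; % control.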

[6] = test system: Mus musculus; assay: Effect on Serum cholesterol levels on CF1 male mice at a dose of 20 (mg/kg)/day after 16 days
Outline: (§3)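 CF1 male mice (~25 g), drug suspended in 1% carboxymethylcellulose in water, given ip daily for 16 days; n = 6; vehicle control. Tail-vein blood on days 9 and 16, serum cholesterol by modified Liebermann–Burchard reaction; day-14 serum triglyceride by commercial kit; expressed as % control.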

[7] = test system: Mus musculus; assay: In vitro effect on CF1 male mouse on HMGCoA reductase after 16 days at a dose of 40 (mg/kg)/day; outline: as §2
[8] = test system: Rattus norvegicus; assay: Effect on Serum triglceride levels on Holtzman rats at a dose of 10 (mg/kg)/day after 14 days
Outline: (§4)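 Holtzman male rats (~200 g) dosed orally by intubation needle daily for 16 days, drug suspended in 1% carboxymethylcellulose; n = 6; vehicle control. Tail-vein serum cholesterol on days 9 and 16 by modified Liebermann–Burchard reaction; day-14 serum triglyceride by commercial kit; % control.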

[9] = test system: Rattus norvegicus; assay: Effect on Serum cholesterol levels on Holtzman rats at a dose of 30 (mg/kg)/day after 16 days; outline: as §4
[10] = test system: Mus musculus; assay: Effect on mg of lipid from CF1 male mice after 16 days at a dose of 40 (mg/kg/day)
Outline: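 CF1 male mice dosed ip for 16 days at 10–60 (mg/kg)/day; liver taken and 10% homogenate made in 0.25 M sucrose + 0.001 M EDTA; aliquot extracted by Folch and Bligh–Dyer methods, mg lipid weighed, cholesterol measured by Liebermann–Burchard method; n = 6; % of 1% CMC control.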

[11] = test system: Mus musculus; assay: Effect on phospholipids from CF1 male mice after 16 days at a dose of 40 (mg/kg/day)
Outline: (§5)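 Dosing was ip in CF₁ male mice (~25 g) for 16 days, with compound suspended in 1% carboxymethylcellulose. Liver was then taken and homogenised to 10% in 0.25 M sucrose with 0.001 M EDTA. Lipid was extracted from a 2 mL aliquot by the Folch and Bligh–Dyer methods and total mg of lipid was weighed. Cholesterol (Liebermann–Burchard), triglycerides (kit), neutral lipids and phospholipids were then measured; N = 6; reported as % of vehicle control.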

[12] = test system: Mus musculus; assay: Effect on neutral lipids from CF1 male mice after 16 days at a dose of 20 (mg/kg/day); outline: as §5
[13] = organism: Mus musculus; assay: In vitro effect on CF1 male mouse on Citrate lyase
Outline: (§6)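 In vitro test on 10% CF₁ male mouse liver homogenate (0.25 M sucrose, 0.001 M EDTA) with 2.5 μmol test drug. Assays: acetyl-CoA synthetase and citrate lyase as hydroxamate at 540 nm, 30 min, 37 °C; citrate exchange from [¹⁴C]citrate-loaded mitochondria after 10 min with drug; side-chain oxidation by ¹⁴CO₂ from [26-¹⁴C]cholesterol, 18 h, 37 °C; acetyl-CoA carboxylase by [¹⁴C]bicarbonate fixation after 30 min polymerization then 30 min at 37 °C.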

[14] = test system: Mus musculus; assay: Effect on phospholipids from CF1 male mice after 16 days at a dose of 60 (mg/kg/day); outline: as §5
[15] = test system: Mus musculus; assay: In vitro effect on CF1 male mouse on phosphatidate phosphohydrolase after 16 days at a dose of 60 (mg/kg)/day
Outline: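 CF1 male mice dosed ip daily for 16 days, drug suspended in 1% carboxymethylcellulose; liver taken as 10% homogenate in 0.25 M sucrose + 0.001 M EDTA. Phosphatidate phosphohydrolase measured as inorganic phosphate released from phosphatidic acid after 30 min, developed with ascorbic acid/ammonium molybdate, read at 820 nm. Expressed as % of 1% CMC vehicle control; N = 6.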

[16] = organism: Mus musculus; assay: In vitro effect on CF1 male mouse on HMGCoA reductase
[17] = test system: Rattus norvegicus; assay: Effect on Serum cholesterol levels on Holtzman rats at a dose of 10 (mg/kg)/day after 16 days; outline: as §4
[18] = test system: Mus musculus; assay: In vitro effect on CF1 male mouse on phosphatidate phosphohydrolase after 16 days at a dose of 10 (mg/kg)/day; outline: as §2
[19] = test system: Mus musculus; assay: Effect on triglycerides from CF1 male mice after 16 days at a dose of 20 (mg/kg/day); outline: as §5
[20] = test system: Rattus norvegicus; assay: Effect on Serum cholesterol levels on Holtzman rats at a dose of 30 (mg/kg)/day after 9 days; outline: as §4
[21] = test system: Mus musculus; assay: Effect on triglycerides from CF1 male mice after 16 days at a dose of 10 (mg/kg/day); outline: as §5
[22] = organism: Mus musculus; assay: In vitro effect on CF1 male mouse on Mitochondrial citrate exchange; outline: as §6
[23] = test system: Mus musculus; assay: In vitro effect on CF1 male mouse onAc-CoA carboxylase after 16 days at a dose of 40 (mg/kg)/day; settings: in the assay text read “In vivo” for “In vitro”; outline: as §1
[24] = test system: Rattus norvegicus; assay: Effect on low density cholesterol Holtzman rats after 14 days administration
Outline: (§7)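 Holtzman male rats (~400 g) given drug at 20 (mg/kg)/day for 14 days; on day 14 blood taken from the abdominal aorta and serum separated by centrifugation at 3500 rpm; lipid and protein content of the lipoprotein fractions measured.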

[25] = test system: Rattus norvegicus; assay: Effect on Serum triglceride levels on Holtzman rats at a dose of 30 (mg/kg)/day after 14 days; outline: as §4
[26] = test system: Mus musculus; assay: Effect on Serum cholesterol levels on CF1 male mice at a dose of 12.5 (mg/kg)/day after 9 days; outline: as §3
[27] = test system: Rattus norvegicus; assay: Effect on Chylomicrons of Protein Holtzman rats after 14 days administration; outline: as §7
[28] = test system: Mus musculus; assay: Effect on phospholipids from CF1 male mice after 16 days at a dose of 20 (mg/kg/day); outline: as §5

CC(=O)c1ccccc1N1C(=O)c2ccccc2C1=O
Control [1]: 80%
Control [2]: 8%
Control [3]: 46%
Control [4]: 57%
Control [5]: 118%
Serum cholesterol (% of control) [6]: 43%
Control [7]: 84%
Control [8]: 76%
Control [9]: 64%
Control [10]: 80%
Control [11]: 143%
Control [12]: 65%
Control [13]: 62%
Control [14]: 86%
Control [15]: 98%
Control [16]: 91%
Control [17]: 54%
Control [18]: 85%
Control [19]: 91%
Control [20]: 76%
Control [21]: 46%
Control [22]: 76%
Control [23]: 48%
Control [24]: 57%
Control [25]: 75%
Control [26]: 83%
Control [27]: 91%
Control [28]: 163%
